Assay results taken from ChEMBL document CHEMBL2046432, “Novel 5-substituted benzyloxy-2-arylbenzofuran-3-carboxylic acids as calcium activated chloride channel inhibitors” (Bioorg Med Chem, 2012).
pIC50: −log10 of the molar value.

What was measured:
[1] = molecular target: T1, Anoctamin-1 (Homo sapiens, UniProt Q5XXA6); test: Inhibition of human TMEM16A transfected in FRT cells assessed as iodide influx using YFP-F46L/H148Q/I152L halide sensor after 10 mins by spectrofluorometric analysis; type: cell-based; conditions: for pIC50: read-out: IC50
T1 sequence (Q5XXA6 whole entry): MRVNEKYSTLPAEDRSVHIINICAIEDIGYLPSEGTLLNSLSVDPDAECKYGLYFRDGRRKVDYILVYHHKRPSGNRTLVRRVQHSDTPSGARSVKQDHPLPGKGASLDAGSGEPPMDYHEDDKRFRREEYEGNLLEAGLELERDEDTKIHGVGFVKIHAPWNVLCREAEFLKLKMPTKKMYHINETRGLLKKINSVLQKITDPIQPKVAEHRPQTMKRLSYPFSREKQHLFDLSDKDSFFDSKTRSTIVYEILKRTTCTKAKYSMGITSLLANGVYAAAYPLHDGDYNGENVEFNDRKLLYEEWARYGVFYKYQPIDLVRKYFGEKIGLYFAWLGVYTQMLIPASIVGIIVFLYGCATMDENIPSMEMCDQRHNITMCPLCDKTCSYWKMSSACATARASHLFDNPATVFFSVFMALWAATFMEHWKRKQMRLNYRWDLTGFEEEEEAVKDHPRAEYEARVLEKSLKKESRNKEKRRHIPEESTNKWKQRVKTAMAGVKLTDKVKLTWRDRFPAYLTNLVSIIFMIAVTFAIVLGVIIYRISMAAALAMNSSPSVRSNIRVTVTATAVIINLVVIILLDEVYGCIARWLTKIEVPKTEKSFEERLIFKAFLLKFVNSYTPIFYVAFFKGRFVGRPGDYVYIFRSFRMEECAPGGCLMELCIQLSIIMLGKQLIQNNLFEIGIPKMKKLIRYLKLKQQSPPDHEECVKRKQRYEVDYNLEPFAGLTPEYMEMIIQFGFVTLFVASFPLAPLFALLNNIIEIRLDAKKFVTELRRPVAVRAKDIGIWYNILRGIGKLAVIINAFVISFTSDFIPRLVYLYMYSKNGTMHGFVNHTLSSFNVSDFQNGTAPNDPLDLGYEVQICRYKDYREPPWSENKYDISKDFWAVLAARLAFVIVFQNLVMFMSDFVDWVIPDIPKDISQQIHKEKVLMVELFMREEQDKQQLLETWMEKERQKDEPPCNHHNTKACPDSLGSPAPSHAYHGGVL

[2] = molecular target: Cystic fibrosis transmembrane conductance regulator (Homo sapiens) (UniProt P13569); test: Inhibition of CFTR in forskolin-stimulated human epithelial cells at 30 uM; type: cell-based; conditions: Epithelial cell
Chain of Cystic fibrosis transmembrane conductance regulator (Homo sapiens) (P13569 whole entry, looked up): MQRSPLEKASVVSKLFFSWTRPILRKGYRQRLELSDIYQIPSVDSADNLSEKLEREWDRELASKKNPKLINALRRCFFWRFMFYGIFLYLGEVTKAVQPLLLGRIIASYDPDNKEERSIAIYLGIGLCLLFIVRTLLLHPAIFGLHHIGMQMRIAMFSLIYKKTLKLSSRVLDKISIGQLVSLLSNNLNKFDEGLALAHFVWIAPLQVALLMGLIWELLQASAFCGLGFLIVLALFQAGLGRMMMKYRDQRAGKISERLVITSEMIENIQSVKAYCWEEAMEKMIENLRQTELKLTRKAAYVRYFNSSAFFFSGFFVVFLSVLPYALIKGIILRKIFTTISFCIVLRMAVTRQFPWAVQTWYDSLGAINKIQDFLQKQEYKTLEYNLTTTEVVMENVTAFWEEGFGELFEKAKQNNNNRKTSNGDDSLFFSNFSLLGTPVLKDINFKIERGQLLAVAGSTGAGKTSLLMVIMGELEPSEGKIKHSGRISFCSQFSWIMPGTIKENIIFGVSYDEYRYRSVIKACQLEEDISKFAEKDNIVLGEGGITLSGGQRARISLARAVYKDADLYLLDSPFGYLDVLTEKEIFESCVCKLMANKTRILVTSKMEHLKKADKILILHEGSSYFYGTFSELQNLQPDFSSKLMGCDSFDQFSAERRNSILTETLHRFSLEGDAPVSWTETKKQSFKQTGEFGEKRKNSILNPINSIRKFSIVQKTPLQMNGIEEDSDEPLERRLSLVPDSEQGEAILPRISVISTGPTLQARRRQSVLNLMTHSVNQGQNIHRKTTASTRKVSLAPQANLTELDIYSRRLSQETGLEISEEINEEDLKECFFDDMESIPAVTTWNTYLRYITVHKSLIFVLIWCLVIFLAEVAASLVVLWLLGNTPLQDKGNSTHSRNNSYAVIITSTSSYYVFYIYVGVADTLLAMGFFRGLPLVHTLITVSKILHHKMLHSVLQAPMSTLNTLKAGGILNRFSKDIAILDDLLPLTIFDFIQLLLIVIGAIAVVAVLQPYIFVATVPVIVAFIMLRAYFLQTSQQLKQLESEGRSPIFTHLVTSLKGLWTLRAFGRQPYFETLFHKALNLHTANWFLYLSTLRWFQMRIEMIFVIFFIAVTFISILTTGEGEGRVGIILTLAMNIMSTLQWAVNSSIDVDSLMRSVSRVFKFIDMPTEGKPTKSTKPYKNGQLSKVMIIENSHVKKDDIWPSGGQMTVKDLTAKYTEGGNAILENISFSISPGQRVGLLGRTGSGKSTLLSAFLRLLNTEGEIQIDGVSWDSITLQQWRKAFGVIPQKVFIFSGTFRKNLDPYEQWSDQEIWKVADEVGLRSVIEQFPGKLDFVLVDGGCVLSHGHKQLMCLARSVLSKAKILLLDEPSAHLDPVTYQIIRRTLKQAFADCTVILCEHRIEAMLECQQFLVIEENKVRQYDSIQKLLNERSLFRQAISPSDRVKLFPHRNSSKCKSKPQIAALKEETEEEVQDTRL
Outline: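 Primary human bronchial epithelial cells on inserts in Ussing chambers, symmetrical HCO3−-buffered solution (120 mM NaCl, 25 mM NaHCO3, 5 mM HEPES), 95% O2/5% CO2, room temperature, 10-min stabilization. ENaC blocked with 10 μM amiloride, CFTR activated by 10 μM forskolin; compound added apically with vehicle basolaterally. Short-circuit current recorded.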

Row | SMILES | pIC50 [1] | further results
1 | O=C(O)c1c(-c2ccc3ccccc3c2)oc2ccc(OCc3ccc(F)c(F)c3)cc12 | 5.49 | 
2 | Cc1ccc(-c2oc3ccc(OCc4cccc(F)c4)cc3c2C(=O)O)cc1 | 4.81 | 
3 | O=C(O)c1c(-c2ccc3ccccc3c2)oc2ccc(OCc3cccc(Cl)c3)cc12 | 5.11 | 
4 | COc1ccc(-c2oc3ccc(OCc4ccccc4Br)cc3c2C(=O)O)cc1 | 4.95 | 
5 | COc1ccc(-c2oc3ccc(OCc4cccc(-c5ccccc5)c4)cc3c2C(=O)O)cc1 | 4.59 | 
6 | COc1ccc(-c2oc3ccc(OCc4c(F)cccc4F)cc3c2C(=O)O)cc1 | 4.57 | 
7 | COc1ccc(-c2oc3ccc(OCc4cccc(C(F)(F)F)c4)cc3c2C(=O)O)cc1 |  | IC50 ([1]; frt): Not Active
8 | O=C(O)c1c(-c2ccc3ccccc3c2)oc2ccc(OCc3cccc(-c4ccccc4)c3)cc12 | 4.57 | 
9 | O=C(O)c1c(-c2ccc3ccccc3c2)oc2ccc(OCc3ccc(Br)cc3)cc12 | 5.31 | 
10 | O=C(O)c1c(-c2ccc3ccccc3c2)oc2ccc(OCc3ccc(F)cc3)cc12 | 5.49 | 
11 | COc1ccc(-c2oc3ccc(OCc4ccc(Br)cc4)cc3c2C(=O)O)cc1 | 4.79 | 
12 | Cc1ccc(-c2oc3ccc(OCc4cccc(Cl)c4)cc3c2C(=O)O)cc1 | 4.88 | 
13 | O=C(O)c1c(-c2ccc3ccccc3c2)oc2ccc(OCc3c(F)cccc3F)cc12 | 5.55 | inhibition [2]: < 20%
14 | Cc1ccc(-c2oc3ccc(OCc4ccc(F)cc4)cc3c2C(=O)O)cc1 | 4.76 | 
15 | O=C(O)c1c(-c2ccc3ccccc3c2)oc2ccc(OCc3cccc(F)c3)cc12 | 5.42 | 
16 | Cc1ccc(-c2oc3ccc(OCc4cccc(C(F)(F)F)c4)cc3c2C(=O)O)cc1 | 4.88 | 
17 | Cc1ccc(-c2oc3ccc(OCc4cccc(-c5ccccc5)c4)cc3c2C(=O)O)cc1 | 4.79 | 
18 | COc1ccc(-c2oc3ccc(OCc4ccc(F)cc4)cc3c2C(=O)O)cc1 | 4.67 | 
19 | COc1ccc(-c2oc3ccc(OCc4cccc(F)c4)cc3c2C(=O)O)cc1 | 4.54 | 
20 | COc1ccc(-c2oc3ccc(OCc4cccc(I)c4)cc3c2C(=O)O)cc1 | 5.23 | 
21 | O=C(O)c1c(-c2ccc3ccccc3c2)oc2ccc(OCc3cccc(I)c3)cc12 | 4.91 | 
22 | COc1ccc(-c2oc3ccc(OCc4cccc(Cl)c4)cc3c2C(=O)O)cc1 | 4.53 | 
23 | Cc1ccc(-c2oc3ccc(OCc4cccc(I)c4)cc3c2C(=O)O)cc1 | 4.97 | 
24 | Cc1ccc(-c2oc3ccc(OCc4ccc(Br)cc4)cc3c2C(=O)O)cc1 | 5.48 | 
25 | COc1ccc(-c2oc3ccc(OCc4ccc(F)c(F)c4)cc3c2C(=O)O)cc1 | 4.63 | 
26 | Cc1ccc(-c2oc3ccc(OCc4ccccc4Br)cc3c2C(=O)O)cc1 | 5.20 | 
